# Measured values as given in ChEMBL document CHEMBL1782036, “Atovaquone derivatives as potent cytotoxic and apoptosis inducing agents” (Bioorg Med Chem Lett, 2009).
# The source made the active and inactive calls. The calls are words filed in the database; no cut-off is given here.
# How the values were obtained:
# [1] = Antiproliferative activity against human L78 cells after 72 hrs by MTT assay; type: functional, cell-based; details: L78, 72 h
# DU-145 [2] = test: Induction of apoptosis in human DU145 cells assessed as caspase-9 activation at 1 to 10 uM after 24 hrs by Western blot analysis; type: functional, cell-based
# Outline: (§1)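 Du145 lysates from dose-ranging treatment were analysed by Western blot for activation of caspase 9 and caspase 3.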
# SGC-7901 = test: Antiproliferative activity against human SGC7901 cells after 72 hrs by MTT assay; type: functional, cell-based; details: SGC-7901, 72 h
# DU-145 [3] = test: Induction of apoptosis in human DU145 cells at 5 uM after 72 hrs by AnnexinV conjugated 7- AAD staining by flow cytometry; type: functional, cell-based
# Outline: (§2)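 Du145 cells were treated for 72 h and stained with Annexin V conjugate plus 7-AAD. Flow cytometry read PS externalization and membrane integrity, scoring cells as live (double negative), early apoptotic, or late apoptotic/necrotic (double positive). Untreated cells served as the control.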
# DU-145 [4] = test: Induction of apoptosis in human DU145 cells assessed as caspase-3 activation at 1 to 10 uM after 24 hrs by Western blot analysis; type: functional, cell-based; outline: as §1
# MOLT-4 = test: Antiproliferative activity against human MOLT4 cells after 72 hrs by MTT assay; type: functional, cell-based; details: MOLT-4, 72 h
# A549 = test: Antiproliferative activity against human A549 cells after 72 hrs by MTT assay; type: functional, cell-based; details: A549, 72 h
# HepG2 = test: Antiproliferative activity against human HepG2 cells after 72 hrs by MTT assay; type: functional, cell-based; details: HepG2, 72 h
# DU-145 [5] = test: Induction of apoptosis in human DU145 cells at 10 uM assessed as early apoptosis level after 72 hrs by AnnexinV conjugated 7- AAD staining by flow cytometry; type: functional; outline: as §2
# DU-145 [6] = test: Induction of chromatin condensation in human DU145 cells at 20 uM by Hoechst 33342 staining by fluorescent microscopy; type: functional, cell-based
# Outline: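 Du145 cells were exposed for 24 h, with 0.2% DMSO as the vehicle control. Nuclei were stained with Hoechst 33342 and viewed by fluorescence microscopy at 100× for chromatin condensation and nuclear shrinkage.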
# DU-145 [7] = test: Growth inhibition of human DU145 cells after 72 hrs by MTT assay; type: functional, cell-based; details: DU-145, 72 h
# Outline: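 Du145 human prostate carcinoma cells were screened by MTT cell-growth inhibition assay. IC50 values are means of three experiments.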
# HeLa = test: Antiproliferative activity against human HeLa cells after 72 hrs by MTT assay; type: functional, cell-based
# HT-1080 = test: Antiproliferative activity against human HT1080 cells after 72 hrs by MTT assay; type: functional, cell-based; details: HT-1080, 72 h
# OS-RC-2 = test: Antiproliferative activity against human OS-RC2 cells after 72 hrs by MTT assay; type: functional, cell-based; details: OS-RC-2, 72 h
# U-251 = test: Antiproliferative activity against human U251 cells after 72 hrs by MTT assay; type: functional, cell-based; details: U-251, 72 h
# DU-145 [8] = test: Induction of apoptosis in human DU145 cells at 10 uM assessed as live cell level after 72 hrs by AnnexinV conjugated 7- AAD staining by flow cytometry; type: functional; outline: as §2
# MCF7 = test: Antiproliferative activity against human MCF7 cells after 72 hrs by MTT assay; type: functional, cell-based; details: MCF7, 72 h
# DU-145 [9] = test: Induction of apoptosis in human DU145 cells at 10 uM after 72 hrs by AnnexinV conjugated 7- AAD staining by flow cytometry; type: functional, cell-based; outline: as §2
# KB = test: Antiproliferative activity against human KB cells after 72 hrs by MTT assay; type: functional, cell-based
# IMR-90 = test: Antiproliferative activity against human IMR90 cells after 72 hrs by MTT assay; type: cell-based; details: IMR-90, 72 h
# DU-145 [10] = test: Induction of apoptosis in human DU145 cells at 10 uM assessed as dead cell level after 72 hrs by AnnexinV conjugated 7- AAD staining by flow cytometry; type: functional
# Outline: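 Du145 human prostate carcinoma cells exposed to compound for 72 h, then stained with Annexin V and 7-AAD and analysed by flow cytometry. Annexin V detects phosphatidylserine externalised to the outer membrane leaflet, and 7-AAD enters only membrane-compromised cells. Dead cells were those positive for both stains. Untreated cells served as control.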
# HT-29 = test: Antiproliferative activity against human HT-29 cells after 72 hrs by MTT assay; type: functional, cell-based; details: HT-29, 72 h
smiles,measurement,setting,value
O=C1C=C(N2CCN(c3ccccc3)CC2)C(=O)c2c(O)cccc21,IC50,[1],3.6 µM
same,Activity,DU-145 [2],Dose-dependent effect
same,IC50,SGC-7901,3.7 µM
same,Activity,DU-145 [3],Active
same,Activity,DU-145 [4],Dose-dependent effect
same,IC50,MOLT-4,> 50 µM
same,IC50,A549,4.2 µM
same,IC50,HepG2,5.4 µM
same,Activity,DU-145 [5],37.6%
same,Activity,DU-145 [6],Active
same,IC50,DU-145 [7],2.8 µM
same,IC50,HeLa,6.9 µM
same,IC50,HT-1080,8.2 µM
same,IC50,OS-RC-2,1.5 µM
same,IC50,U-251,6.1 µM
same,Activity,DU-145 [8],2.8%
same,IC50,MCF7,5.2 µM
same,Activity,DU-145 [9],Active
same,IC50,KB,7 µM
same,IC50,IMR-90,> 50 µM
same,Activity,DU-145 [10],58%
same,IC50,HT-29,2.9 µM
